Results on eleven compounds are retold here after ChEMBL document CHEMBL1122413, “Chloralanyl and propargylglycyl dipeptides. Suicide substrate containing antibacterials” (1983).

Values after ≈ are worked out from the molar mass of the structure shown. Where a SMILES comes first, the peptide text is derived from it. [ ]: non-standard residue; d: D form. Pra = C#CC[CH](N)C(=O)O

One assay relates to Escherichia coli. The experiment in a line: Minimum inhibitory concentration against Escherichia coli. It is filed as functional. The method in brief:
(§1)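 Agar dilution on defined peptide susceptibility medium with peptide in serial twofold dilutions. Strains subcultured on blood or chocolate agar. Inoculum from overnight culture in liquid peptide medium, diluted to approx 1×10^7 cfu/mL, applied by Steers replicator. Plates incubated overnight at 37 °C. MIC taken as lowest concentration permitting fewer than ten colonies at 16–18 h.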

The next assay relates to Klebsiella aerogenes. Description: Minimum inhibitory concentration against Enterobacter aerogenes. It is filed as functional. The method in brief:
as §1

Another assay deals with Enterobacter cloacae. Description: Minimum inhibitory concentration against Enterobacter cloacae. Type of assay: functional. The essentials:
as §1

A further assay deals with Haemophilus influenzae. Description: Minimum inhibitory concentration against Hemophilus influenzae. It is filed as functional. The method in brief: (§2)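 Agar dilution on defined peptide susceptibility medium with hemin (25 μg/mL), NAD (25 μg/mL) and Isovitalex (1%) added, peptide in serial twofold dilutions. Colonies from overnight chocolate or blood agar resuspended in liquid peptide medium to 10⁸ cfu/mL, applied by Steers replicator. Incubation overnight at 37 °C under 7% CO₂. MIC: lowest concentration giving fewer than ten colonies at 16–18 h.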

In the next assay the test system is Klebsiella pneumoniae. The experiment in a line: Minimum inhibitory concentration against Klebsiella pneumoniae. Type of assay: functional. The method in brief: as §1
For the next assay, the system named is Morganella morganii. Description: Minimum inhibitory concentration against Morganella morganii. Type of assay: functional. The method in brief: as §1
The test system of a further assay is Pseudomonas aeruginosa. The experiment in a line: Minimum inhibitory concentration against Pseudomonas aeruginosa. Type of assay: functional. The essentials: as §1
Another assay relates to Proteus mirabilis. Description: Minimum inhibitory concentration against Proteus mirabilis. It is filed as functional. The method in brief: as §1
Assay [1] relates to Salmonella typhimurium. The experiment in a line: Minimum inhibitory concentration against Salmonella Typhimurium. To be noted: Salmonella enterica. It is filed as functional, Salmonella enterica subsp. enterica serovar Typhimurium. The method in brief:
as §1

For another assay, the system named is Serratia marcescens. Description: Minimum inhibitory concentration against Serratia marcescens. It is filed as functional. The essentials: as §1
A further assay concerns Shigella flexneri. Description: Minimum inhibitory concentration against Shigella flexneri. It is filed as functional. The method in brief: as §1
In assay [2] the test system is Staphylococcus epidermidis. Description: Minimum inhibitory concentration against Staphylococcus epidermidis. Type of assay: functional. The method in brief: as §1
The next assay deals with Streptococcus agalactiae. Description: Minimum inhibitory concentration against Streptococcus agalactiae. It is filed as functional. The method in brief:
as §2

The test system of a further assay is Staphylococcus aureus. The experiment in a line: Minimum inhibitory concentration against Staphylococcus aureus. It is filed as functional. The method in brief: as §1
A further assay relates to Enterococcus faecalis. Description: Minimum inhibitory concentration against Streptococcus faecalis. It is filed as functional. The method in brief: as §1
The test system of the next assay is Streptococcus pyogenes. Description: Minimum inhibitory concentration against Streptococcus pyogenes. It is filed as functional. The essentials:
as §2

The test system of assay [3] is Salmonella typhimurium. Description: Minimum inhibitory concentration against Salmonella Typhimurium.

For the compound `C#CC[C@H](NC(=O)[C@H](C)N)C(=O)O.O=C(O)C(F)(F)F`, the MIC with Escherichia coli, with Klebsiella aerogenes, in the assay with Enterobacter cloacae, against Haemophilus influenzae, in the assay with Klebsiella pneumoniae and against Morganella morganii was above 100 µg/mL throughout. In addition, the MIC in the assay on Pseudomonas aeruginosa is above 100 µg/mL; in the assay with Proteus mirabilis it was above 100 µg/mL; with Salmonella typhimurium [1], above 100 µg/mL; against Serratia marcescens it was above 100 µg/mL; against Shigella flexneri it was above 100 µg/mL; in [2], 1.56 µg/mL. In addition, the MIC in the assay with Streptococcus agalactiae is 100 µg/mL; against Staphylococcus aureus it was above 100 µg/mL; against Enterococcus faecalis it was 100 µg/mL; with Streptococcus pyogenes, above 100 µg/mL.

As for `N[C@H](CCl)C(=O)O`, the MIC is 6.25 µg/mL (≈ 50.6 µM) against Escherichia coli; 12.5 µg/mL (≈ 101 µM) with Klebsiella aerogenes; 100 µg/mL (≈ 809 µM) against Enterobacter cloacae; 6.25 µg/mL (≈ 50.6 µM) in the assay with Haemophilus influenzae; 100 µg/mL (≈ 809 µM) in the assay on Klebsiella pneumoniae; above 100 µg/mL against Morganella morganii. The MIC is above 100 µg/mL against Pseudomonas aeruginosa; above 100 µg/mL against Proteus mirabilis; 100 µg/mL (≈ 809 µM) in the assay on Salmonella typhimurium [1]; 25 µg/mL (≈ 202 µM) in the assay on Serratia marcescens; 50 µg/mL (≈ 405 µM) in the assay with Shigella flexneri; 25 µg/mL (≈ 202 µM) in assay [2]. For the same compound, the MIC against Streptococcus agalactiae is 12.5 µg/mL (≈ 101 µM); in the assay on Staphylococcus aureus it was 12.5 µg/mL (≈ 101 µM); in the assay with Enterococcus faecalis it was 50 µg/mL (≈ 405 µM); in the assay on Streptococcus pyogenes, 12.5 µg/mL (≈ 101 µM).

On to `C#CC[C@@H](NC(=O)[C@H](C)N)C(=O)O.O=C(O)C(F)(F)F`, for which the MIC against Escherichia coli, with Klebsiella aerogenes, against Enterobacter cloacae, in the assay on Haemophilus influenzae, against Klebsiella pneumoniae and in the assay with Morganella morganii was above 100 µg/mL in each case. The MIC (in the assay on Pseudomonas aeruginosa; in the assay on Proteus mirabilis; against Salmonella typhimurium [1]; in the assay with Serratia marcescens; with Shigella flexneri; in [2]) was above 100 µg/mL in each case. In addition, the MIC in the assay on Streptococcus agalactiae, in the assay with Staphylococcus aureus, with Enterococcus faecalis and against Streptococcus pyogenes was above 100 µg/mL each time.

With `C#CC[C@@H](N)C(=O)N[C@@H](C)C(=O)O.O=C(O)C(F)(F)F`, the MIC in the assay on Escherichia coli, against Klebsiella aerogenes, with Enterobacter cloacae, in the assay with Haemophilus influenzae, in the assay with Klebsiella pneumoniae and against Morganella morganii was above 100 µg/mL throughout. Further, the MIC (with Pseudomonas aeruginosa; in the assay on Proteus mirabilis; with Salmonella typhimurium [1]; against Serratia marcescens; in the assay on Shigella flexneri; in assay [2]) was above 100 µg/mL in each case. The MIC against Streptococcus agalactiae, in the assay on Staphylococcus aureus, against Enterococcus faecalis and in the assay on Streptococcus pyogenes was above 100 µg/mL in each case.

`C[C@H](NC(=O)[C@@H](N)CCl)C(=O)O.O=C(O)C(F)(F)F`: the MIC in the assay on Escherichia coli, in the assay on Klebsiella aerogenes, against Enterobacter cloacae, against Haemophilus influenzae, in the assay with Klebsiella pneumoniae and against Morganella morganii was above 100 µg/mL throughout. Further, the MIC in the assay with Pseudomonas aeruginosa was above 100 µg/mL; against Proteus mirabilis it was above 100 µg/mL; in the assay with Salmonella typhimurium [1], above 100 µg/mL; with Serratia marcescens, above 100 µg/mL; against Shigella flexneri it was above 100 µg/mL; in assay [2], 0.025 µg/mL. Moreover, the MIC against Streptococcus agalactiae is 0.39 µg/mL; against Staphylococcus aureus it was 0.05 µg/mL; in the assay with Enterococcus faecalis, above 100 µg/mL; against Streptococcus pyogenes, above 100 µg/mL.

Consider `C[C@H](N)C(=O)N[C@@H](CCl)C(=O)O.O=C(O)C(F)(F)F`, for which the MIC in the assay on Escherichia coli, with Klebsiella aerogenes, against Enterobacter cloacae, against Haemophilus influenzae, with Klebsiella pneumoniae and in the assay with Morganella morganii was above 100 µg/mL each time. For the same compound, the MIC in the assay with Pseudomonas aeruginosa is above 100 µg/mL; against Proteus mirabilis it was above 100 µg/mL; in the assay with Salmonella typhimurium [1], above 100 µg/mL; with Serratia marcescens, above 100 µg/mL; in the assay with Shigella flexneri, above 100 µg/mL; in [2], 0.0125 µg/mL. The MIC in the assay with Streptococcus agalactiae is 0.2 µg/mL; against Staphylococcus aureus it was 0.0125 µg/mL; with Enterococcus faecalis, above 100 µg/mL; in the assay with Streptococcus pyogenes, above 100 µg/mL.

`C[C@H](N)C(=O)N[C@@H](C)C(=O)O.O=C(O)C(F)(F)F`: the MIC against Escherichia coli, against Klebsiella aerogenes, in the assay with Enterobacter cloacae, in the assay with Haemophilus influenzae, against Klebsiella pneumoniae and against Morganella morganii was above 100 µg/mL each time. Further, the MIC (with Pseudomonas aeruginosa; with Proteus mirabilis; in the assay on Serratia marcescens; with Shigella flexneri; in assay [2]; against Streptococcus agalactiae) was above 100 µg/mL throughout. For the same compound, the MIC in the assay with Staphylococcus aureus, with Enterococcus faecalis, in the assay with Streptococcus pyogenes and in the assay on Salmonella typhimurium [3] was above 100 µg/mL throughout.

With `C[C@@H](NC(=O)[C@H](N)CCl)C(=O)O.O=C(O)C(F)(F)F`, the MIC against Escherichia coli, against Klebsiella aerogenes, against Enterobacter cloacae, in the assay on Haemophilus influenzae, in the assay with Klebsiella pneumoniae and in the assay with Morganella morganii was above 100 µg/mL in each case. Also, the MIC (in the assay with Pseudomonas aeruginosa; in the assay with Proteus mirabilis; with Salmonella typhimurium [1]; against Serratia marcescens; in the assay with Shigella flexneri; in [2]) was above 100 µg/mL each time. The MIC in the assay on Streptococcus agalactiae, in the assay on Staphylococcus aureus, with Enterococcus faecalis and against Streptococcus pyogenes was above 100 µg/mL each time.

As for `N[C@@H](CCl)C(=O)O`, the MIC in the assay on Escherichia coli, against Klebsiella aerogenes, with Enterobacter cloacae, with Haemophilus influenzae, in the assay on Klebsiella pneumoniae and in the assay on Morganella morganii was above 100 µg/mL in each case. For the same compound, the MIC was above 100 µg/mL in the assay with Pseudomonas aeruginosa; above 100 µg/mL in the assay on Proteus mirabilis; above 100 µg/mL against Salmonella typhimurium [1]; above 100 µg/mL in the assay on Serratia marcescens; above 100 µg/mL in the assay with Shigella flexneri; 25 µg/mL (≈ 202 µM) in assay [2]. Also, the MIC against Streptococcus agalactiae is 3.12 µg/mL (≈ 25.3 µM); against Staphylococcus aureus it was 3.12 µg/mL (≈ 25.3 µM); with Enterococcus faecalis, above 100 µg/mL; in the assay with Streptococcus pyogenes, 3.12 µg/mL (≈ 25.3 µM).

With `C#CC[C@H](NC(=O)[C@@H](N)CC#C)C(=O)O.O=C(O)C(F)(F)F` (H-[Pra]-[Pra]-OH), the MIC is 25 µg/mL in the assay with Escherichia coli; above 100 µg/mL in the assay on Klebsiella aerogenes; 50 µg/mL against Enterobacter cloacae; above 100 µg/mL in the assay with Haemophilus influenzae; above 100 µg/mL against Klebsiella pneumoniae; above 100 µg/mL against Morganella morganii. Also, the MIC in the assay on Pseudomonas aeruginosa is above 100 µg/mL; with Proteus mirabilis, above 100 µg/mL; with Salmonella typhimurium [1], above 100 µg/mL; in the assay with Serratia marcescens, above 100 µg/mL; against Shigella flexneri, 12.5 µg/mL; in assay [2], 0.78 µg/mL. For the same compound, the MIC was 3.12 µg/mL in the assay on Streptococcus agalactiae, 3.12 µg/mL with Staphylococcus aureus, above 100 µg/mL in the assay on Enterococcus faecalis and above 100 µg/mL in the assay on Streptococcus pyogenes.

For the compound `C#CCC(N)C(=O)NC(CC#C)C(=O)O.O=C(O)C(F)(F)F` (stereo unspecified) (H-[Pra]-[Pra]-OH; configuration not given here), the MIC against Escherichia coli, against Klebsiella aerogenes, with Enterobacter cloacae, against Haemophilus influenzae, against Klebsiella pneumoniae and in the assay with Morganella morganii was above 100 µg/mL each time. Further, the MIC was above 100 µg/mL in the assay with Pseudomonas aeruginosa; above 100 µg/mL against Proteus mirabilis; above 100 µg/mL against Salmonella typhimurium [1]; above 100 µg/mL with Serratia marcescens; above 100 µg/mL in the assay with Shigella flexneri; 3.12 µg/mL in [2]. Moreover, the MIC against Streptococcus agalactiae was 6.25 µg/mL; with Staphylococcus aureus it was 12.5 µg/mL; against Enterococcus faecalis it was above 100 µg/mL; with Streptococcus pyogenes, above 100 µg/mL.
